Measured values from ChEMBL document CHEMBL3244319, “Angiotensin II analogues. 14. Roles of the imidazole nitrogens of position-6 histidine in pressor activity” (1979).
Starred links: 1 amine or outer side, 2 acyl side, 3 side chain; linkers in the order of their positions; H or OH if unused. Non-standard residues stand in square brackets, D forms with d. Residues, ends and D or L forms follow the SMILES beside them. X4 = O=C([C@H](Cc1cc[nH]n1)N[*:1])[*:2]; 2Thi = N[C@@H](Cc1cccs1)C(=O)O; Orn = NCCC[C@H](N)C(=O)O

species on record: Rattus norvegicus; assay: Pressor activity in rat relative to angiotensin-2; assay type: functional
How it was run: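 Male rats, anesthetized with pentobarbital, nephrectomized and treated with pentolinium; blood pressure rise recorded after dosing. Peptides dissolved in normal saline with 0.1% polyvinylpyrrolidone, held in siliconized glass containers. Activity expressed relative to [Asn1,Val5]angiotensin II set at 100.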

| Compound | Activity [%] |
| --- | --- |
| CC[C@H](C)[C@H](NC(=O)[C@H](Cc1ccc(O)cc1)NC(=O)[C@@H](NC(=O)[C@H](CCCNC(=N)N)NC(=O)[C@@H](N)CC(=O)O)C(C)C)C(=O)N[C@@H](Cc1cccs1)C(=O)N1CCC[C@H]1C(=O)N[C@@H](Cc1ccccc1)C(=O)O (H-DRVYI[2Thi]PF-OH) | 10 |
| CC[C@H](C)[C@H](NC(=O)[C@H](Cc1ccc(O)cc1)NC(=O)[C@@H](NC(=O)[C@H](CCCNC(=N)N)NC(=O)[C@@H](N)CC(=O)O)C(C)C)C(=O)N[C@@H](Cc1cc[nH]n1)C(=O)N1CCC[C@H]1C(=O)N[C@@H](Cc1ccccc1)C(=O)O (H-DRVYI[X4]PF-OH) | 57 |
| H-DRVYIKPF-OH | 0.1 |
| CC[C@H](C)[C@H](NC(=O)[C@H](Cc1ccc(O)cc1)NC(=O)[C@@H](NC(=O)[C@H](CCCN=C(N)N)NC(=O)[C@@H](N)CC(=O)O)C(C)C)C(=O)N[C@@H](Cc1c[nH]cn1)C(=O)N1CCC[C@H]1C(=O)N[C@@H](Cc1ccccc1)C(=O)O | 4 |
| CC[C@H](C)[C@H](NC(=O)[C@H](Cc1ccc(O)cc1)NC(=O)[C@@H](NC(=O)[C@H](CCCN=C(N)N)NC(=O)[C@@H](N)CC(=O)O)C(C)C)C(=O)N[C@@H](Cc1cncn1C)C(=O)N1CCC[C@H]1C(=O)N[C@@H](Cc1ccccc1)C(=O)O | 0.05 |
| CC[C@H](C)[C@H](NC(=O)[C@H](Cc1ccc(O)cc1)NC(=O)[C@@H](NC(=O)[C@H](CCCNC(=N)N)NC(=O)[C@@H](N)CC(=O)O)C(C)C)C(=O)N[C@@H](CCCN)C(=O)N1CCC[C@H]1C(=O)N[C@@H](Cc1ccccc1)C(=O)O (H-DRVYI[Orn]PF-OH) | 0.03 |
| CC[C@H](C)[C@H](NC(=O)[C@H](Cc1ccc(O)cc1)NC(=O)[C@@H](NC(=O)[C@H](CCCN=C(N)N)NC(=O)[C@@H](N)CC(=O)O)C(C)C)C(=O)N[C@@H](Cc1cn(C)cn1)C(=O)N1CCC[C@H]1C(=O)N[C@@H](Cc1ccccc1)C(=O)O | 5 |
| H-DRVYIRPF-OH | 0.01 |
| H-DRVYIEPF-OH | 0 |
| H-DRVYIFPF-OH | 3 |
| H-DRVYIAPF-OH | 0.8 |
| H-DRVYILPF-OH | 0.02 |
| H-DRVYIMPF-OH | 0.2 |
